Measurements taken from ChEMBL document CHEMBL1147241, “Cytotoxic constituents of Isodon rubescens var. lushiensis” (J Nat Prod, 2003).
In brackets after ≈: the same amount, converted by molar mass.

Key:
Type in all cases: functional, cell-based
[1] = Cytotoxicity against human CA cells by SRB method
How it was run: (§1)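 Sulforhodamine B (SRB) assay on CA liver cancer and HeLa cervical cancer cells; cis-platinum as positive control. Optical density recorded as mean ± S; IC50 calculated from OD data.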

HeLa = test: Cytotoxicity against human HeLa cells by SRB method; how it was run: as §1
K562 = test: Cytotoxicity against human K562 cells by MTT method
How it was run: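 Improved MTT assay on K562 human leukemia cells; cis-platinum as positive control. Optical density recorded as mean ± S; IC50 calculated from OD data.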

What does the source list for `C=C1C(=O)[C@]23C[C@H]1CC[C@H]2[C@@]1(CCC[C@@]2(C)CO[C@@H](OC)[C@H]21)COC3=O` [LUDONGNIN J]?
IC50 [1]: 0.09 mg/L (≈ 0.25 µM); IC50 (HeLa): 0.7 mg/L (≈ 1.94 µM); IC50 (K562): 0.18 mg/L (≈ 0.499 µM)

Which IC50 (K562) does the source give for `CO[C@H]1OC[C@]2(C)CCC[C@]3(COC(=O)[C@@]45C[C@@H](CC[C@H]43)[C@@H](C)C5=O)[C@H]12` [LUDONGNIN I] here?
Its IC50 is greater than 50 mg/L.

For `CO[C@@H]1OC[C@]2(C)CCC[C@]3(COC(=O)[C@@]45C[C@@H](CC[C@H]43)[C@H](C)C5=O)[C@H]12` [LUDONGNIN G], which IC50 (K562) is on record?
The IC50 was greater than 50 mg/L.

Which IC50 (K562) does the source give for `C=C1[C@@H]2C[C@@H](O)[C@H]3[C@@]4(CCC[C@@]5(C)COC(=O)[C@H]54)COC(=O)[C@]3(C2)[C@@H]1O` [GUIDONGNIN A] here?
The IC50 was 0.3 mg/L (≈ 0.828 µM).

Which IC50 (K562) does the source give for `C=C1C(=O)[C@]23C[C@H]1C[C@@H](O)[C@H]2[C@@]1(CCC[C@@]2(C)COC(=O)[C@H]21)COC3=O` [LUDONGNIN A] here?
The IC50 was 0.25 mg/L (≈ 0.694 µM).

For `CO[C@H]1OC[C@]2(C)CCC[C@]3(COC(=O)[C@@]45C[C@@H](CC[C@H]43)[C@H](C)C5=O)[C@H]12` [LUDONGNIN H], which IC50 (K562) is on record?
Its IC50 is greater than 50 mg/L.

With `C[C@H]1C(=O)[C@]23C[C@H]1C[C@@H](O)[C@H]2[C@@]1(CCC[C@@]2(C)COC(=O)[C@H]21)COC3=O` [GUIDONGNIN C] as the molecule, how does the IC50 (K562) read?
The IC50 was greater than 50 mg/L.

For `C=C1C(=O)[C@]23C[C@H]1C[C@@H](O)[C@H]2[C@@]1(CCC[C@@]2(C)CO[C@@H](OC)[C@H]21)COC3=O`, which IC50 (K562) is on record?
The IC50 was 0.87 mg/L (≈ 2.31 µM).

With `C=C1C(=O)[C@]23C[C@H]1CC[C@H]2[C@]1(COC3=O)C2CC[C@@]3(C)COC(O2)[C@H]31` (some centres undefined) [SCULPONEATIN J] as the molecule, how does the IC50 (K562) read?
The IC50 was 0.83 mg/L (≈ 2.41 µM).

For `CO[C@@H]1OC[C@]2(C)CCC[C@]3(COC(=O)[C@@]45C[C@@H](CC[C@H]43)[C@@H](C)C5=O)[C@H]12` [LUDONGNIN F], which IC50 (K562) is on record?
The IC50 was greater than 50 mg/L.

Which IC50 (K562) does the source give for `C=C1C(=O)[C@]23C[C@H]1C[C@@H](O)[C@H]2[C@@]1(CCC[C@@]2(C)CO[C@H](OC)[C@H]21)COC3=O` [ANGUSTIFOLIN] here?
The IC50 was 0.23 mg/L (≈ 0.611 µM).

With `C[C@H]1C(=O)[C@]23C[C@H]1CC[C@H]2[C@@]1(CCC[C@@]2(C)COC(=O)[C@H]21)COC3=O` [GUIDONGNIN B] as the molecule, how does the IC50 (K562) read?
Its IC50 is greater than 50 mg/L.
